Measurements taken from ChEMBL document CHEMBL2062523, “Synthesis and evaluation of the quorum sensing inhibitory effect of substituted triazolyldihydrofuranones” (Bioorg Med Chem, 2012).
Converted amounts (≈) assume the structure as drawn. The source made the active and inactive calls. No cut-off for these calls is given here.

Legend:
Pseudomonas aeruginosa [1] = test: Antimicrobial activity against Pseudomonas aeruginosa PAO1 assessed as reduction of biofilm biomass at 1 mM incubated for 24 hrs post-biofilm growth by crystal violet staining; format: functional; design: scale not given: the % may be the effect or the level left
Procedure, shortened: (§1)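 Mature-biofilm treatment: biofilms grown 24 h at 37 °C without compound, rinsed with saline, then fresh medium containing compound added for a further 24 h at 37 °C. Biomass measured by crystal violet (methanol fixation, acetic acid elution, A590). Reported as % of control biofilm; twelve wells, ≥2 repeats.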

Pseudomonas aeruginosa [2] = test: Agonist activity at Pseudomonas aeruginosa QSIS2 LasR-mediated quorum sensing coexpressing SacB1 assessed as […] by reporter gene assay; format: functional
Pseudomonas aeruginosa [3] = test: Antibacterial activity against Pseudomonas aeruginosa PAO1 after 20 hrs by broth microdilution assay; format: functional; conditions: PAO1, 20 h
Procedure, shortened: (§2)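 EUCAST broth microdilution in triplicate, inoculum about 5 × 10^5 CFU/ml. Incubated 20 h at 37 °C, then OD590 read. Compounds from 100 mM DMSO stocks, diluted in water.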

[4] = target: T1, Transcriptional activator protein LuxR (Aliivibrio fischeri) (UniProt P12746); test: (§3) Antagonist activity at Vibrio fischeri LuxR-mediated quorum sensing expressed in Escherichia coli JB523 assessed as inhibition of C6-HSL-induced GFP expression after 24 hrs by reporter gene assay; format: functional
T1 sequence (whole entry): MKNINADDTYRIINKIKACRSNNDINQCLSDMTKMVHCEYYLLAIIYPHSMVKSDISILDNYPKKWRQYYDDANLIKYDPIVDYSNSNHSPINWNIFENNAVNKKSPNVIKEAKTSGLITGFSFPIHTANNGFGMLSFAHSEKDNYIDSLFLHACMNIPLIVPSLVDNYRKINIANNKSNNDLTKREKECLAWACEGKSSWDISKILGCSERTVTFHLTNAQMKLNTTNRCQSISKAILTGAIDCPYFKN
Procedure, shortened: (§4)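 JB523 GFP biosensor in LB/0.4% NaCl at OD590 0.1 with tetracycline 100 µg/ml final; compounds co-added with C6-HSL (5 µM). Plates kept 24 h at 30 °C, then GFP read at 485/510 nm. Each compound tested in twelve wells, assay repeated at least three times.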

[5] = target: T2, Transcriptional activator protein LuxR (Aliivibrio fischeri, UniProt P12746); test: as §3; format: functional; procedure, shortened: as §4
T2 sequence (P12746 whole entry): T1 sequence (whole entry)

Burkholderia cenocepacia [6] = test: Antimicrobial activity against Burkholderia cenocepacia LMG16656 assessed as reduction of cell viability at 1 mM after 24 hrs by CTB staining; format: functional, organism-based
Procedure, shortened: (§5)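 Overnight MH cultures were centrifuged, resuspended in 2× MH and set to OD590 0.1. Cells adhered 4 h at 37 °C, wells were washed with saline, then compound in 2× MH was added for 20 h at 37 °C. Viable cells were read by resazurin (CTB) fluorescence after 60 min (ex 535/em 590) as % of untreated biofilm; 12 wells, ≥2 repeats.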

[7] = target: T1, Transcriptional activator protein LuxR (Aliivibrio fischeri); test: Agonist activity at Vibrio fischeri LuxR-mediated quorum sensing expressed in Escherichia coli JB523 assessed as GFP expression at 1 mM after 24 hrs by reporter gene assay; format: functional
Procedure, shortened: (§6)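 E. coli JB523 (pJBA130, luxR-PluxI–GFP) overnight culture diluted to OD590 0.1 in LB with 0.4% NaCl, tetracycline 100 µg/ml final. Compounds 100–1000 µM added without signal; C6-HSL (5 µM) as positive control, water as negative. 24 h at 30 °C; GFP fluorescence ex 485/em 510 nm. Twelve wells per compound, ≥3 repeats.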

Burkholderia cenocepacia [8] = test: Antibacterial activity against Burkholderia cenocepacia LMG16656 after 20 hrs by broth microdilution assay; format: functional; conditions: LMG16656, 20 h; procedure, shortened: as §2
[9] = Cytotoxicity against human MRC5 cells after 3 days by resazurin reduction assay; format: cell-based
Procedure, shortened: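 MRC-5 SV2 human lung fibroblasts in Earle's MEM with 5% FCSi, about 10^4 cells per well, exposed for 3 days at 37 °C and 5% CO2. Viability read by resazurin fluorescence (ex 550/em 590 nm) as % reduction versus untreated wells; CC50 derived.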

Pseudomonas aeruginosa [10] = test: Agonist activity at Pseudomonas aeruginosa QSIS2 LasR-mediated quorum sensing co-expressing SacB1 assessed as luminescence at 0.25 mM after 24 hrs by reporter gene assay; format: functional
Burkholderia cenocepacia [11] = test: Antimicrobial activity against Burkholderia cenocepacia LMG16656 assessed as reduction of biofilm biomass at 1 mM incubated for 24 hrs post-biofilm growth by crystal violet staining; format: functional, organism-based; procedure, shortened: as §1
Pseudomonas aeruginosa [12] = test: Agonist activity at Pseudomonas aeruginosa QSIS2 LasR-mediated quorum sensing co-expressing SacB1 assessed as luminescence at 0.5 mM after 24 hrs by reporter gene assay; format: functional
Pseudomonas aeruginosa [13] = test: Antagonist activity at Pseudomonas aeruginosa QSIS2 LasR-mediated quorum sensing co-expressing SacB1 assessed as inhibition of 3-oxo-C12-HSL-induced luminescence at 0.1 mM after 24 hrs by reporter gene assay; format: functional
[14] = target: T1, Transcriptional activator protein LuxR (Aliivibrio fischeri); test: Antagonist activity at Vibrio fischeri LuxR-mediated quorum sensing expressed in Escherichia coli JB523 assessed as inhibition of C6-HSL-induced GFP expression at 1 mM after 24 hrs by reporter gene assay; format: functional; procedure, shortened: as §4
Pseudomonas aeruginosa [15] = test: Agonist activity at Pseudomonas aeruginosa QSIS2 LasR-mediated quorum sensing co-expressing SacB1 assessed as luminescence at 0.1 mM after 24 hrs by reporter gene assay; format: functional
Pseudomonas aeruginosa [16] = test: Antagonist activity at Pseudomonas aeruginosa QSIS2 LasR-mediated quorum sensing co-expressing SacB1 assessed as inhibition of 3-oxo-C12-HSL-induced luminescence at 0.5 mM after 24 hrs by reporter gene assay; format: functional
Pseudomonas aeruginosa [17] = test: Antimicrobial activity against Pseudomonas aeruginosa PAO1 assessed as reduction of cell viability at 1 mM after 24 hrs by CTB staining; format: functional, organism-based; procedure, shortened: as §5
Pseudomonas aeruginosa [18] = test: Antimicrobial activity against Pseudomonas aeruginosa PAO1 assessed as reduction of cell viability at 1 mM incubated for 24 hrs post-biofilm growth by CTB staining; format: functional
Procedure, shortened: (§7)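 Biofilms were grown 24 h at 37 °C in 2× MH (inoculum OD590 0.1) without compound. Wells were rinsed with saline, fresh medium with compound was added, and plates were held a further 24 h at 37 °C. Metabolically active cells were measured by CTB resazurin fluorescence after 60 min (ex 535/em 590) as % of control biofilm; n ≥ 24.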

Escherichia coli = test: Antibacterial activity against Escherichia coli JB523 after 20 hrs by broth microdilution assay; format: functional; conditions: JB523, 20 h; procedure, shortened: as §2
[19] = target: T1, Transcriptional activator protein LuxR (Aliivibrio fischeri); test: Agonist activity at Vibrio fischeri LuxR-mediated quorum sensing expressed in Escherichia coli JB523 assessed as GFP expression at 0.1 mM after 24 hrs by reporter gene assay; format: functional; procedure, shortened: as §6
Pseudomonas aeruginosa [20] = test: Antagonist activity at Pseudomonas aeruginosa QSIS2 LasR-mediated quorum sensing co-expressing SacB1 assessed as inhibition of 3-oxo-C12-HSL-induced luminescence at 1 mM […] by reporter gene assay; format: functional
[21] = target: T1, Transcriptional activator protein LuxR (Aliivibrio fischeri); test: Antagonist activity at Vibrio fischeri LuxR-mediated quorum sensing expressed in Escherichia coli JB523 assessed as inhibition of C6-HSL-induced GFP expression at 0.1 mM after 24 hrs by reporter gene assay; format: functional; procedure, shortened: as §4
Pseudomonas aeruginosa [22] = test: Antimicrobial activity against Pseudomonas aeruginosa PAO1 assessed as inhibition of biofilm formation at 1 mM after 24 hrs by crystal violet staining; format: functional; conditions: for inhibition at 1000 µM: PAO1, 24 h
Procedure, shortened: (§8)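 Overnight MH cultures resuspended in 2× MH at OD590 0.1 and mixed 1:1 with compound or water. Adhesion 4 h at 37 °C without agitation, then washed with saline. Refilled with 2× MH plus compound and incubated 20 h at 37 °C. Methanol-fixed, crystal violet stained, eluted with 33% acetic acid, A590 read. Expressed as % of untreated biofilm; n ≥ 24.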

[23] = target: T1, Transcriptional activator protein LuxR (Aliivibrio fischeri); test: Antagonist activity at Vibrio fischeri LuxR expressed in Escherichia coli JB523 assessed as inhibition of C6-HSL-induced GFP expression at 0.5 mM after 24 hrs by reporter gene assay; format: functional; procedure, shortened: as §4
Burkholderia cenocepacia [24] = test: Antimicrobial activity against Burkholderia cenocepacia LMG16656 assessed as reduction of cell viability at 1 mM incubated for 24 hrs post-biofilm growth by CTB staining; format: functional, organism-based; procedure, shortened: as §7
Pseudomonas aeruginosa [25] = test: Antagonist activity at Pseudomonas aeruginosa QSIS2 LasR-mediated quorum sensing co-expressing SacB1 assessed as inhibition of 3-oxo-C12-HSL-induced luminescence at 0.25 mM […] by reporter gene assay; format: functional
Pseudomonas aeruginosa [26] = test: Antibacterial activity against Pseudomonas aeruginosa QSIS2 after 20 hrs by broth microdilution assay; format: functional; conditions: QSIS2, 20 h; procedure, shortened: as §2
Burkholderia cenocepacia [27] = test: Antimicrobial activity against Burkholderia cenocepacia LMG16656 assessed as inhibition of biofilm formation at 1 mM after 24 hrs by crystal violet staining; format: functional; conditions: LMG16656, 24 h; procedure, shortened: as §8
[28] = target: T1, Transcriptional activator protein LuxR (Aliivibrio fischeri); test: Agonist activity at Vibrio fischeri LuxR-mediated quorum sensing expressed in Escherichia coli JB523 assessed as GFP expression at 0.25 mM after 24 hrs by reporter gene assay; format: functional; procedure, shortened: as §6
Pseudomonas aeruginosa [29] = test: Agonist activity at Pseudomonas aeruginosa QSIS2 LasR-mediated quorum sensing co-expressing SacB1 assessed as luminescence after 24 hrs by reporter gene assay; format: functional
[30] = target: T1, Transcriptional activator protein LuxR (Aliivibrio fischeri); test: Agonist activity at Vibrio fischeri LuxR-mediated quorum sensing expressed in Escherichia coli JB523 assessed as GFP expression at 0.5 mM after 24 hrs by reporter gene assay; format: functional; procedure, shortened: as §6

| SMILES | Activity (Pseudomonas aeruginosa [1]) | Activity (Pseudomonas aeruginosa [2]) | MIC (Pseudomonas aeruginosa [3]) | inhibition [4] | Activity (Burkholderia cenocepacia [6]) | Activity [7] | MIC (Burkholderia cenocepacia [8]) | CC50 at 72 h [9] | Activity (Pseudomonas aeruginosa [10]) | Activity (Burkholderia cenocepacia [11]) | Activity (Pseudomonas aeruginosa [12]) | inhibition (Pseudomonas aeruginosa [13]) | inhibition [14] | Activity (Pseudomonas aeruginosa [15]) | inhibition (Pseudomonas aeruginosa [16]) | Activity (Pseudomonas aeruginosa [17]) | Activity (Pseudomonas aeruginosa [18]) | MIC (Escherichia coli) | Activity [19] | inhibition (Pseudomonas aeruginosa [20]) | further results |
| --- | --- | --- | --- | --- | --- | --- | --- | --- | --- | --- | --- | --- | --- | --- | --- | --- | --- | --- | --- | --- | --- |
| CCCCCCCCc1cn(C2CCOC2=O)nn1 (stereo unspecified) | 38% | 29% | 2500 µM (≈ 663 µg/mL) | Dose-dependent effect | Active | 10.6% | 2500 µM (≈ 663 µg/mL) | > 1000 µM | inactive | Active | 19.4% | inactive | 71.6% | inactive | inactive | Active | 28% | 5000 µM (≈ 1330 µg/mL) | inactive | inactive | IC50 [5]: 308 µM; inhibition [21]: 34.1%; inhibition (Pseudomonas aeruginosa [22]): inactive; inhibition [23]: 59.8%; Activity (Burkholderia cenocepacia [24]): Active; inhibition (Pseudomonas aeruginosa [25]): inactive; MIC (Pseudomonas aeruginosa [26]): 2500 µM (≈ 663 µg/mL); inhibition at 1000 µM (Burkholderia cenocepacia [27]): 68%; Activity [28]: inactive; Activity (Pseudomonas aeruginosa [29]): Dose-dependent effect; Activity [30]: 5.2% |
| CCCCCCCCCCCCc1cn(C2CCOC2=O)nn1 (stereo unspecified) | Active | 45.5% | 2500 µM (≈ 804 µg/mL) | Dose-dependent effect | Active | inactive | 2500 µM (≈ 804 µg/mL) | 670 µM | 32% | Active | 43.8% | 10.6% | 34.4% | 28.7% | 30.9% | Active | Active | 2500 µM (≈ 804 µg/mL) | inactive | 36.5% | inhibition [21]: inactive; inhibition at 1000 µM (Pseudomonas aeruginosa [22]): 46%; inhibition [23]: 23.7%; Activity (Burkholderia cenocepacia [24]): Active; inhibition (Pseudomonas aeruginosa [25]): 12.8%; MIC (Pseudomonas aeruginosa [26]): 2500 µM (≈ 804 µg/mL); inhibition at 1000 µM (Burkholderia cenocepacia [27]): 70%; Activity [28]: inactive; Activity (Pseudomonas aeruginosa [29]): Dose-dependent effect; Activity [30]: inactive |
| O=C1OCCC1n1cc(CCc2ccccc2)nn1 (stereo unspecified) | 36% | 81.4% | 2500 µM (≈ 643 µg/mL) | Dose-dependent effect | Active | inactive | 5000 µM (≈ 1290 µg/mL) | > 1000 µM | 41.5% | Active | 67.2% | 15.8% | 29.2% | 39.1% | 35.2% | Active | 37% | 10000 µM (≈ 2570 µg/mL) | inactive | 43.2% | inhibition [21]: inactive; inhibition at 1000 µM (Pseudomonas aeruginosa [22]): 40%; inhibition [23]: 25.7%; Activity (Burkholderia cenocepacia [24]): Active; inhibition (Pseudomonas aeruginosa [25]): 25.3%; MIC (Pseudomonas aeruginosa [26]): 5000 µM (≈ 1290 µg/mL); inhibition at 1000 µM (Burkholderia cenocepacia [27]): 40%; Activity [28]: inactive; Activity (Pseudomonas aeruginosa [29]): Dose-dependent effect; Activity [30]: inactive |
